Assay results as given in ChEMBL document CHEMBL4118097, “Selective Inhibitors of Dual Leucine Zipper Kinase (DLK, MAP3K12) with Activity in a Model of Alzheimer's Disease” (J Med Chem, 2017).

Legend:
[1] = target: PAS domain-containing serine/threonine-protein kinase (Homo sapiens) (UniProt Q96RG2); experiment: Inhibition of recombinant GST-tagged human PASK catalytic domain expressed in baculovirus expression system at 1 uM by FRET assay relative to control
Method in brief: (§1)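 Single-point screen at 1 μM compound in a 220-kinase panel run by Life Technologies (SelectScreen). Z′-LYTE format: phosphorylation of a labeled peptide substrate read by FRET. Values are reported as percent inhibition.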

[2] = target: Histamine H1 receptor (Homo sapiens) (UniProt P35367); experiment: Binding affinity to recombinant human H1 receptor at 10 uM relative to control
Method in brief: (§2)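 Broad radioligand-binding and enzyme screening panel covering 42 targets (biogenic amine and neuropeptide receptors, ion channels, neurotransmitter transporters, acetylcholinesterase). Single test concentration of 10 μM. Results expressed as binding relative to control, with a hit defined as >50% of control.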

[3] = target: Serine/threonine-protein kinase 25 (Homo sapiens) (UniProt O00506); experiment: Inhibition of recombinant full length GST-tagged human YSK1 expressed in baculovirus expression system at 1 uM by FRET assay relative to control
[4] = target: Serine/threonine-protein kinase Nek1 (Homo sapiens) (UniProt Q96PY6); experiment: Inhibition of recombinant full length GST-tagged human NEK1 expressed in baculovirus expression system at 1 uM by FRET assay relative to control
Method in brief: (§3)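 Single-concentration screen at 1 μM in Life Technologies SelectScreen, across a 220-kinase panel. Z′-LYTE format measures phosphorylation of a labeled peptide by FRET. Results are reported as percent inhibition.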

[5] = target: Mitogen-activated protein kinase 1 (Homo sapiens) (UniProt P28482); experiment: Inhibition of recombinant GST-tagged human ERK2 expressed in Escherichia coli at 1 uM by FRET assay relative to control; method in brief: as §1
Chain of Mitogen-activated protein kinase 1 (Homo sapiens) (P28482 whole entry, the tested form may be a part): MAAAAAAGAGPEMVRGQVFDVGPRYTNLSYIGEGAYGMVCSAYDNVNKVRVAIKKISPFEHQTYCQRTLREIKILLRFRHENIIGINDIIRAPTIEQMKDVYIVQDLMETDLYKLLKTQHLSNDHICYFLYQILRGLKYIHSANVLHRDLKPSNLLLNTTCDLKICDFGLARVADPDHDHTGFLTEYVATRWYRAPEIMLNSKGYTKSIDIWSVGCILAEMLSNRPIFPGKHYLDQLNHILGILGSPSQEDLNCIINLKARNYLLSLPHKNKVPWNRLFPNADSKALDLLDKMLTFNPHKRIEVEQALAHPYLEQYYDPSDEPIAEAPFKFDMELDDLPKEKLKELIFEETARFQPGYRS

[6] = target: Tyrosine-protein kinase receptor UFO (Homo sapiens) (UniProt P30530); experiment: Inhibition of recombinant His-tagged human AXL (473 to end residues) cytoplasmic domain expressed in insect cells at 1 uM by FRET assay relative to control; method in brief: as §1
[7] = target: Calcium/calmodulin-dependent protein kinase kinase 2 (Homo sapiens) (UniProt Q96RR4); experiment: Inhibition of recombinant full length GST-tagged human CAMKK2 expressed in baculovirus expression system at 1 uM by FRET assay relative to control; method in brief: as §3
Chain of Calcium/calmodulin-dependent protein kinase kinase 2 (Homo sapiens) (Q96RR4 2-588 limits assumed): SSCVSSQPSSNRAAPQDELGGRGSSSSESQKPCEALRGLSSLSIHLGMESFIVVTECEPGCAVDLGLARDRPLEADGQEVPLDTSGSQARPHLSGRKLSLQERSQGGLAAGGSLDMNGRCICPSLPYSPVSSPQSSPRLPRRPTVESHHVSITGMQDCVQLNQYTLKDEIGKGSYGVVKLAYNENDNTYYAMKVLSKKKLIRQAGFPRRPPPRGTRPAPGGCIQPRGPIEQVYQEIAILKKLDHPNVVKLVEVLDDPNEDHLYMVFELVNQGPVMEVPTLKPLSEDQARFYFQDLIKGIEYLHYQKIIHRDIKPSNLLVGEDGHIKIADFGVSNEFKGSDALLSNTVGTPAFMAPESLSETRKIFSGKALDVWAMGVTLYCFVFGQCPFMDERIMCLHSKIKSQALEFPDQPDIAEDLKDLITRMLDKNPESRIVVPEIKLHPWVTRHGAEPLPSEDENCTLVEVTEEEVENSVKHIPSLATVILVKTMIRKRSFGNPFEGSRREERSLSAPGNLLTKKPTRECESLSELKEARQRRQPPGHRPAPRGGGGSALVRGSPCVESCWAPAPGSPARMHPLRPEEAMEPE

Homo sapiens [8] = species: Homo sapiens; experiment: Binding affinity to sodium channel site 2 (unknown origin) receptor at 10 uM relative to control; method in brief: as §2
Ephrin type-A receptor 7 = Ephrin type-A receptor 7 (Homo sapiens, UniProt Q15375); experiment: Inhibition of recombinant GST-tagged human EphA7 cytoplasmic domain expressed in baculovirus expression system at 1 uM by FRET assay relative to control; method in brief: as §1
Chain of Ephrin type-A receptor 7 (Q15375 28-998 limits assumed): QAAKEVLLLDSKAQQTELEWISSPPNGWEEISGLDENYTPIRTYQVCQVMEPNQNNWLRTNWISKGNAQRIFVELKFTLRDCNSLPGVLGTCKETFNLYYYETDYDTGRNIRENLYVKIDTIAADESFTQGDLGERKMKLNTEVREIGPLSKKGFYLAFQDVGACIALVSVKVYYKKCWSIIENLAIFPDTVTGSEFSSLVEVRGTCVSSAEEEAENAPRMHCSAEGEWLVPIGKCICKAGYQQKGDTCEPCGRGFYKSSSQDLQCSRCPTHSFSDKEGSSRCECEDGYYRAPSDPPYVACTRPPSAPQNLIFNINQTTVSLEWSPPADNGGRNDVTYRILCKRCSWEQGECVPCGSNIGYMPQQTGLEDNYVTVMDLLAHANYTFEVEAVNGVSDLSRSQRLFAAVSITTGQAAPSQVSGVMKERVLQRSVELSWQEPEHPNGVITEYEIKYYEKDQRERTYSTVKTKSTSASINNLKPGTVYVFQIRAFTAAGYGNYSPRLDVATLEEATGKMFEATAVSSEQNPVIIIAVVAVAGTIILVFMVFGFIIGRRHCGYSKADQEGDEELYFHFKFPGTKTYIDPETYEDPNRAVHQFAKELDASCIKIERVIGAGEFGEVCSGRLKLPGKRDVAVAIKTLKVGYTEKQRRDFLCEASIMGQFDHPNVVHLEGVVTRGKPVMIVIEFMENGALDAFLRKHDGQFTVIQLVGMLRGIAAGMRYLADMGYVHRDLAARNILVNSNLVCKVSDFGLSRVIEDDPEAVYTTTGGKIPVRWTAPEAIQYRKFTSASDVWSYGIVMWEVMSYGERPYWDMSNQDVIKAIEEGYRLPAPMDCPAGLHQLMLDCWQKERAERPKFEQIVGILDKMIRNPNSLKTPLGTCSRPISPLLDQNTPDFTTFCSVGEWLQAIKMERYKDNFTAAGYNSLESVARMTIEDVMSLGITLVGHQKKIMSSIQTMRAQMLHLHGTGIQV

[9] = target: Mitogen-activated protein kinase kinase kinase 11 (Homo sapiens, UniProt Q16584); experiment: Inhibition of recombinant human full length GST-tagged MLK3 expressed in baculovirus expression system by FRET assay
[10] = target: Sodium-dependent dopamine transporter (Homo sapiens) (UniProt Q01959); experiment: Binding affinity to recombinant human dopamine transporter at 10 uM relative to control; method in brief: as §2
Chain of Sodium-dependent dopamine transporter (Homo sapiens) (Q01959 whole entry): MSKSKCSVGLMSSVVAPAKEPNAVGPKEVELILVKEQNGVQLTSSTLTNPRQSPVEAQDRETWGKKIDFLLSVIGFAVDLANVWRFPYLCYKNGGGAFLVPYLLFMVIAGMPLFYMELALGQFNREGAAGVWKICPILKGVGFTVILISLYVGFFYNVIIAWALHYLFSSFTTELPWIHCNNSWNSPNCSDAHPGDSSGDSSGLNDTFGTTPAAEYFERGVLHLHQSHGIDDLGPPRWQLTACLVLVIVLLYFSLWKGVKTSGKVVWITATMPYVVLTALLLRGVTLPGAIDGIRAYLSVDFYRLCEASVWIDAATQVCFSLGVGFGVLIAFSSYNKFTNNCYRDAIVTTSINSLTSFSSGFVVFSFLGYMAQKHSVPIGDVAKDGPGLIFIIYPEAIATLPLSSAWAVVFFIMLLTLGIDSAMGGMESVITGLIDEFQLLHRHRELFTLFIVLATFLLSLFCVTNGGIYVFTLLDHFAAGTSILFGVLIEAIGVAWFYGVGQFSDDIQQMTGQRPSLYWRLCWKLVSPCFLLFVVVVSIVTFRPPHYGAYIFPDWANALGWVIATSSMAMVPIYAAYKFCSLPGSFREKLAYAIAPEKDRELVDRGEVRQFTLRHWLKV

[11] = target: Myosin light chain kinase (Homo sapiens) (UniProt Q32MK0); experiment: Inhibition of recombinant human full length N-terminal GST-tagged caMLCK expressed in baculovirus expression system at 1 uM by FRET assay relative to control
[12] = target: Homeodomain-interacting protein kinase 2 (Homo sapiens) (UniProt Q9H2X6); experiment: Inhibition of recombinant GST-tagged human HIPK2 catalytic domain expressed in baculovirus expression system at 1 uM by FRET relative to control; method in brief: as §1
[13] = target: Interleukin-1 receptor-associated kinase 4 (Homo sapiens) (UniProt Q9NWZ3); experiment: Inhibition of recombinant full length His-tagged human IRAK4 expressed in baculovirus expression system at 1 uM by FRET relative to control
Chain of Interleukin-1 receptor-associated kinase 4 (Homo sapiens) (Q9NWZ3 whole entry): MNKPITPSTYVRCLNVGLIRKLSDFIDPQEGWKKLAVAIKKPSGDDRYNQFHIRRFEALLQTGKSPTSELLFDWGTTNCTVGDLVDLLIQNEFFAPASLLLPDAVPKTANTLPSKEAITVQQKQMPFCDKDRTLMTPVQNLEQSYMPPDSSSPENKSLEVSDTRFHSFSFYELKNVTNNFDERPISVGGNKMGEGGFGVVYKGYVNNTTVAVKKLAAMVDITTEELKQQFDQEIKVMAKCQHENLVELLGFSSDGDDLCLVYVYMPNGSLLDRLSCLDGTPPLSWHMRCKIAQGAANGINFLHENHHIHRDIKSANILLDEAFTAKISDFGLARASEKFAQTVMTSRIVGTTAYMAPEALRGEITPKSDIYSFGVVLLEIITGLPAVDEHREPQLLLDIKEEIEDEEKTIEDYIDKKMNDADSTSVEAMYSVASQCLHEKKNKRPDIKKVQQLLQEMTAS

[14] = target: Serine/threonine-protein kinase 17A (Homo sapiens) (UniProt Q9UEE5); experiment: Inhibition of full length recombinant GST-tagged human DRAK1 expressed in baculovirus expression system at 1 uM by FRET assay relative to control
Chain of Serine/threonine-protein kinase 17A (Homo sapiens) (Q9UEE5 whole entry, the tested form may be a part): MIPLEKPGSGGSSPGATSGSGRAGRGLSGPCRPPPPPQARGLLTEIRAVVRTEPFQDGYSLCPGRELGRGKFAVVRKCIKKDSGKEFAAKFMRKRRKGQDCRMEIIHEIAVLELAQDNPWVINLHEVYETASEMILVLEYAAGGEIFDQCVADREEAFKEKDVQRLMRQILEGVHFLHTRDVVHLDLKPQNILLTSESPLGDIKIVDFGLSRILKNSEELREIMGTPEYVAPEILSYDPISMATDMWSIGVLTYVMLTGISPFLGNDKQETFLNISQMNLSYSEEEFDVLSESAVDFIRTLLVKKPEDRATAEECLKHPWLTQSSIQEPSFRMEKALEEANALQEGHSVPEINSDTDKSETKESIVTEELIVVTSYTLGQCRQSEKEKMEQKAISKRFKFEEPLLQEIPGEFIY

[15] = target: Macrophage colony-stimulating factor 1 receptor (Homo sapiens, UniProt P07333); experiment: Inhibition of recombinant His-tagged human CSF1R cytoplasmic domain (538 to 910 residues) expressed in baculovirus expression system at 1 uM by FRET assay relative to control; method in brief: as §1
[16] = target: Serine/threonine-protein kinase 33 (Homo sapiens) (UniProt Q9BYT3); experiment: Inhibition of recombinant full length His-tagged human STK33 expressed in baculovirus expression system at 1 uM by FRET assay relative to control
[17] = target: STE20-like serine/threonine-protein kinase (Homo sapiens) (UniProt Q9H2G2); experiment: Inhibition of recombinant full length GST-tagged human SLK expressed in baculovirus expression system at 1 uM by FRET assay relative to control; method in brief: as §3
[18] = target: Protein kinase C beta type (Homo sapiens) (UniProt P05771); experiment: Inhibition of PKCbeta1 (unknown origin) at 1 uM by FRET assay relative to control
[19] = target: Serine/threonine-protein kinase Nek4 (Homo sapiens) (UniProt P51957); experiment: Inhibition of recombinant full length GST-tagged human NEK4 expressed in baculovirus expression system at 1 uM by FRET assay relative to control; method in brief: as §3
[20] = target: Mitogen-activated protein kinase 10 (Homo sapiens, UniProt P53779); experiment: Inhibition of recombinant full length GST-tagged human JNK3 expressed in baculovirus expression system at 1 uM by FRET assay relative to control; method in brief: as §3
Chain of Mitogen-activated protein kinase 10 (P53779 whole entry): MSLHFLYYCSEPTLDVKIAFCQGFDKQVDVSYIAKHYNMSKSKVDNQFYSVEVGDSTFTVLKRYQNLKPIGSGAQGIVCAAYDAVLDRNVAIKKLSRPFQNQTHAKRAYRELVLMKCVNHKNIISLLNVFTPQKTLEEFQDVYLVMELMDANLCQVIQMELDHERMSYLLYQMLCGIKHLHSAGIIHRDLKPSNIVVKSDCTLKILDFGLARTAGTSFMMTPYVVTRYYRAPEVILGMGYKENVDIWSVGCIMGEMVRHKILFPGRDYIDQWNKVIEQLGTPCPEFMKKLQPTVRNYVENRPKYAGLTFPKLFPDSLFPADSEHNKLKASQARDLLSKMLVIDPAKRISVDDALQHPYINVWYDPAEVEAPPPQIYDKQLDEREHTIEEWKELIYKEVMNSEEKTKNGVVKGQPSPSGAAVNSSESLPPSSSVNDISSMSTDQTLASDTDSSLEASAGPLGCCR

Homo sapiens [21] = species: Homo sapiens; experiment: Binding affinity to PDE rolipram binding site (unknown origin) receptor at 10 uM relative to control; method in brief: as §2
[22] = target: Mitogen-activated protein kinase 14 (Homo sapiens) (UniProt Q16539); experiment: Inhibition of recombinant full length GST-tagged human p38alpha expressed in Escherichia coli at 1 uM by FRET assay relative to control
[23] = target: CDK2/Cyclin A2 (Homo sapiens) (UniProt P24941+P20248); experiment: Inhibition of recombinant full length His-tagged human CDK2/CyclinA expressed in baculovirus expression system at 1 uM by FRET assay relative to control
[24] = target: D(1A) dopamine receptor (Homo sapiens) (UniProt P21728); experiment: Binding affinity to recombinant full length human D1 dopamine receptor at 10 uM relative to control; method in brief: as §2
Chain of D(1A) dopamine receptor (Homo sapiens) (P21728 whole entry, canonical isoform): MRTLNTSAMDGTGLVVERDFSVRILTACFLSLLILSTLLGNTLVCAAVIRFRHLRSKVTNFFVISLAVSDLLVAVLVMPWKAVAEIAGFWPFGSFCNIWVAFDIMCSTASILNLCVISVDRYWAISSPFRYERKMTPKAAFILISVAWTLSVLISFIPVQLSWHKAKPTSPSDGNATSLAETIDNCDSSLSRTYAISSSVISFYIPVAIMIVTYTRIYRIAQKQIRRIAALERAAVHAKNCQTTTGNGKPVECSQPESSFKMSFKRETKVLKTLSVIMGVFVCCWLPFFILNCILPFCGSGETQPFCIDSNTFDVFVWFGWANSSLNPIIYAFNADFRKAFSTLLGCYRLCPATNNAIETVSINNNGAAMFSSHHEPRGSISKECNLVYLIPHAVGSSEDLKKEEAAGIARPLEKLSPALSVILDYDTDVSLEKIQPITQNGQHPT

[25] = target: Casein kinase I isoform epsilon (Homo sapiens) (UniProt P49674); experiment: Inhibition of CK1epsilon1 (unknown origin) at 1 uM by FRET assay relative to control
[26] = target: CDK7/Cyclin H/MNAT1 (Homo sapiens) (UniProt P51946+P50613+P51948); experiment: Inhibition of recombinant full length His-tagged human CDK7/cyclin H/MNAT1 expressed in baculovirus expression system at 1 uM by FRET assay relative to control
[27] = target: Dual specificity tyrosine-phosphorylation-regulated kinase 4 (Homo sapiens) (UniProt Q9NR20); experiment: Inhibition of full length recombinant GST-tagged human DYRK4 expressed in baculovirus expression system at 1 uM by FRET assay relative to control
Chain of Dual specificity tyrosine-phosphorylation-regulated kinase 4 (Homo sapiens) (Q9NR20 whole entry, the tested form may be a part): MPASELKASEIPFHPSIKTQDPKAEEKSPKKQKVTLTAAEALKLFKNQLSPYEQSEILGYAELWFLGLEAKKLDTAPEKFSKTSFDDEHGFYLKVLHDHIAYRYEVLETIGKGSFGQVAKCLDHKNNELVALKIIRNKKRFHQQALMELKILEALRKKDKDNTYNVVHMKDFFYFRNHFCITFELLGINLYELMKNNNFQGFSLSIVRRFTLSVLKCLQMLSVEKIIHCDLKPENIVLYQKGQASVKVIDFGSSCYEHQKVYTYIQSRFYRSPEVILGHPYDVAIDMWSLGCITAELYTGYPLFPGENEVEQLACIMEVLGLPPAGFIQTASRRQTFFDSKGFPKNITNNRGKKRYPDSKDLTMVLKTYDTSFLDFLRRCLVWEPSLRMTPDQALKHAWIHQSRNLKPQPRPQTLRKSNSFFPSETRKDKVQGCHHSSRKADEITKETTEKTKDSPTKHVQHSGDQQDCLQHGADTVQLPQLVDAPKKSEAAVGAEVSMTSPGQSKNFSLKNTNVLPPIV

[28] = target: Tyrosine-protein kinase TXK (Homo sapiens) (UniProt P42681); experiment: Inhibition of recombinant N-terminal GST-tagged human TXK (260 to 527 residues) expressed in baculovirus expression system at 1 uM by FRET assay relative to control; method in brief: as §3

| SMILES | inhibition [1] | Activity [2] | inhibition [3] | inhibition [4] | inhibition [5] | inhibition [6] | inhibition [7] | Activity (Homo sapiens [8]) | inhibition (Ephrin type-A receptor 7) | IC50 [9] | Activity [10] | inhibition [11] | inhibition [12] | inhibition [13] | inhibition [14] | inhibition [15] | inhibition [16] | inhibition [17] | inhibition [18] | inhibition [19] | other results |
| --- | --- | --- | --- | --- | --- | --- | --- | --- | --- | --- | --- | --- | --- | --- | --- | --- | --- | --- | --- | --- | --- |
| CC(C)n1nc(-c2cnc(N)c(OC(F)(F)F)c2)cc1[C@H]1[C@@H]2CN(C3COC3)C[C@@H]21 | -0.6% | > 50% | 8% | 5.7% | 5.2% | 40.7% | 1.5% | > 50% | 39% | > 10 µM | > 50% | 0.8% | 18% | -1.3% | 5.2% | 46.3% | 2.4% | 4.9% | 1.1% | 0.1% | inhibition [20]: 8.6%; Activity (Homo sapiens [21]): > 50%; inhibition [22]: 1.1%; inhibition [23]: 5.7%; Activity [24]: > 50%; inhibition [25]: 1.5%; inhibition [26]: 28.6%; inhibition [27]: -1.4%; inhibition [28]: 4.7% |
| Nc1ncc(-c2cc([C@H]3[C@@H]4CN(C5COC5)C[C@@H]43)n(CC3CC3)n2)cc1C(F)(F)F | 4.5% | > 50% | -3.8% | 3.6% | 6.3% | 57.4% | 8.7% | > 50% | 51.4% | > 10 µM | > 50% | 1.3% | 14.9% | 5.3% | 7.5% | 54.1% | 2.8% | 4.8% | -7.3% | 2.4% | inhibition [20]: 4.2%; Activity (Homo sapiens [21]): > 50%; inhibition [22]: 5.8%; inhibition [23]: 4.3%; Activity [24]: > 50%; inhibition [25]: 9.5%; inhibition [26]: 15.7%; inhibition [27]: -1.6%; inhibition [28]: 25.6% |
